Measured values taken from ChEMBL document CHEMBL1152538, “Synthesis and biological evaluation of asymmetric gramicidin S analogues containing modified D-phenylalanine residues” (Bioorg Med Chem, 2009).
Values after ≈ are worked out from the molar mass of the structure shown. Where a SMILES comes first, the peptide text is derived from it. [ ]: non-standard residue; d: D form. The star is where a group is joined. Phe(4-NO2) = N[C@@H](Cc1ccc([N+](=O)[O-])cc1)C(=O)O; Diphenylacetyl = O=C(C(c1ccccc1)c1ccccc1)*; X5 = O=C(C(c1ccccc1)(c1ccccc1)c1ccccc1)*; Phe(4-NH2) = Nc1ccc(C[C@H](N)C(=O)O)cc1; Isobutyryl = CC(C)C(=O)*; Orn = NCCC[C@H](N)C(=O)O; Propionyl = CCC(=O)*

Columns and labels:
Staphylococcus aureus [1] = experiment: Antibacterial activity against Staphylococcus aureus 7323 after 24 to 96 hrs by well microplate assay; type: functional
Method in brief: (§1)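 Strains were kept at -70 °C, grown at 30 °C on sheep-blood Columbia agar, and suspended in saline to OD595 0.1, then diluted 10×. Inoculum was added at 2 µL per 100 µL Nutrient Broth with yeast extract (2 g/400 mL). Peptide stocks were 4 g/L in ethanol, diluted to 1000 mg/L in water, then twofold in broth (64–1 mg/L). Plates were held at 30 °C for 24–96 h. MIC was the lowest concentration inhibiting growth.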

Staphylococcus aureus [2] = experiment: Antibacterial activity against Staphylococcus aureus 7388 after 24 to 96 hrs by well microplate assay; type: functional; method in brief: as §1
Enterococcus faecalis = experiment: Antibacterial activity against Enterococcus faecalis 1131 after 24 to 96 hrs by well microplate assay; type: functional; method in brief: as §1
Escherichia coli = experiment: Antibacterial activity against Escherichia coli ATCC 25922 after 24 to 96 hrs by well microplate assay; type: functional; method in brief: as §1
Pseudomonas aeruginosa [3] = experiment: Antibacterial activity against Pseudomonas aeruginosa AK1 after 24 to 96 hrs by well microplate assay; type: functional; method in brief: as §1
Pseudomonas aeruginosa [4] = experiment: Antibacterial activity against Pseudomonas aeruginosa ATCC 19582 after 24 to 96 hrs by well microplate assay; type: functional; method in brief: as §1
Streptococcus mitis [5] = experiment: Antibacterial activity against Streptococcus mitis BMS after 24 to 96 hrs by well microplate assay; type: functional; method in brief: as §1
Streptococcus mitis [6] = experiment: Antibacterial activity against Streptococcus mitis ATCC 33399 after 24 to 96 hrs by well microplate assay; type: functional; method in brief: as §1
[7] = tested on: coagulase-negative Staphylococcus; experiment: Antibacterial activity against coagulase-negative Staphylococcus CNS 5277 after 24 to 96 hrs by well microplate assay
[8] = tested on: coagulase-negative Staphylococcus; experiment: Antibacterial activity against coagulase-negative Staphylococcus CNS 5115 after 24 to 96 hrs by well microplate assay
[9] = tested on: coagulase-negative Staphylococcus; experiment: Antibacterial activity against coagulase-negative Staphylococcus CNS 7368 after 24 to 96 hrs by well microplate assay

## CC(C)C[C@@H]1NC(=O)[C@H](CCCN)NC(=O)[C@H](C(C)C)NC(=O)[C@@H]2CCCN2C(=O)[C@H](Cc2ccccc2)NC(=O)[C@H](CC(C)C)NC(=O)[C@H](CCCN)NC(=O)[C@H](C(C)C)NC(=O)[C@@H]2CCCN2C(=O)[C@H](Cc2ccc(NC(=O)C(c3ccccc3)c3ccccc3)cc2)NC1=O (cyclo(FPV[Orn]L[Phe(4-NH2)](Diphenylacetyl)PV[Orn]L))
Staphylococcus aureus [1]
  MIC: 16 µg/mL (≈ 11.8 µM)
Staphylococcus aureus [2]
  MIC: 32 µg/mL (≈ 23.7 µM)
Enterococcus faecalis
  MIC: 16 µg/mL (≈ 11.8 µM)
Escherichia coli
  MIC: > 64 µg/mL
Pseudomonas aeruginosa [3]
  MIC: > 64 µg/mL
Pseudomonas aeruginosa [4]
  MIC: > 64 µg/mL
Streptococcus mitis [5]
  MIC: 16 µg/mL (≈ 11.8 µM)
Streptococcus mitis [6]
  MIC: > 64 µg/mL
[7]
  MIC: 64 µg/mL (≈ 47.4 µM)
[8]
  MIC: > 64 µg/mL
[9]
  MIC: 8 µg/mL (≈ 5.92 µM)

## CC(C)C[C@@H]1NC(=O)[C@H](CCCN)NC(=O)[C@H](C(C)C)NC(=O)[C@@H]2CCCN2C(=O)[C@H](Cc2ccccc2)NC(=O)[C@H](CC(C)C)NC(=O)[C@H](CCCN)NC(=O)[C@H](C(C)C)NC(=O)[C@@H]2CCCN2C(=O)[C@H](Cc2ccc(NC(=O)C(C)C)cc2)NC1=O (cyclo(FPV[Orn]L[Phe(4-NH2)](Isobutyryl)PV[Orn]L))
Staphylococcus aureus [1]
  MIC: 32 µg/mL (≈ 26.1 µM)
Staphylococcus aureus [2]
  MIC: 16 µg/mL (≈ 13 µM)
Enterococcus faecalis
  MIC: 16 µg/mL (≈ 13 µM)
Escherichia coli
  MIC: 32 µg/mL (≈ 26.1 µM)
Pseudomonas aeruginosa [3]
  MIC: > 64 µg/mL
Pseudomonas aeruginosa [4]
  MIC: > 64 µg/mL
Streptococcus mitis [5]
  MIC: 8 µg/mL (≈ 6.52 µM)
Streptococcus mitis [6]
  MIC: 32 µg/mL (≈ 26.1 µM)
[7]
  MIC: 16 µg/mL (≈ 13 µM)
[8]
  MIC: 16 µg/mL (≈ 13 µM)
[9]
  MIC: 16 µg/mL (≈ 13 µM)

## CCC(=O)Nc1ccc(C[C@@H]2NC(=O)[C@H](CC(C)C)NC(=O)[C@H](CCCN)NC(=O)[C@H](C(C)C)NC(=O)[C@@H]3CCCN3C(=O)[C@H](Cc3ccccc3)NC(=O)[C@H](CC(C)C)NC(=O)[C@H](CCCN)NC(=O)[C@H](C(C)C)NC(=O)[C@@H]3CCCN3C2=O)cc1 (cyclo(FPV[Orn]L[Phe(4-NH2)](Propionyl)PV[Orn]L))
Staphylococcus aureus [1]
  MIC: 32 µg/mL (≈ 26.4 µM)
Staphylococcus aureus [2]
  MIC: 16 µg/mL (≈ 13.2 µM)
Enterococcus faecalis
  MIC: 32 µg/mL (≈ 26.4 µM)
Escherichia coli
  MIC: 64 µg/mL (≈ 52.8 µM)
Pseudomonas aeruginosa [3]
  MIC: > 64 µg/mL
Pseudomonas aeruginosa [4]
  MIC: > 64 µg/mL
Streptococcus mitis [5]
  MIC: 8 µg/mL (≈ 6.6 µM)
Streptococcus mitis [6]
  MIC: 16 µg/mL (≈ 13.2 µM)
[7]
  MIC: 8 µg/mL (≈ 6.6 µM)
[8]
  MIC: 16 µg/mL (≈ 13.2 µM)
[9]
  MIC: 8 µg/mL (≈ 6.6 µM)

## CC(C)C[C@@H]1NC(=O)[C@H](CCCN)NC(=O)[C@H](C(C)C)NC(=O)[C@@H]2CCCN2C(=O)[C@H](Cc2ccccc2)NC(=O)[C@H](CC(C)C)NC(=O)[C@H](CCCN)NC(=O)[C@H](C(C)C)NC(=O)[C@@H]2CCCN2C(=O)[C@H](Cc2ccc(NC(=O)C(c3ccccc3)(c3ccccc3)c3ccccc3)cc2)NC1=O (cyclo(FPV[Orn]L[Phe(4-NH2)](X5)PV[Orn]L))
Staphylococcus aureus [1]
  MIC: > 64 µg/mL
Staphylococcus aureus [2]
  MIC: > 64 µg/mL
Enterococcus faecalis
  MIC: > 64 µg/mL
Escherichia coli
  MIC: > 64 µg/mL
Pseudomonas aeruginosa [3]
  MIC: > 64 µg/mL
Pseudomonas aeruginosa [4]
  MIC: > 64 µg/mL
Streptococcus mitis [5]
  MIC: 64 µg/mL (≈ 44.9 µM)
Streptococcus mitis [6]
  MIC: > 64 µg/mL
[7]
  MIC: > 64 µg/mL
[8]
  MIC: > 64 µg/mL
[9]
  MIC: > 64 µg/mL

## CC(C)C[C@@H]1NC(=O)[C@H](CCCN)NC(=O)[C@H](C(C)C)NC(=O)[C@@H]2CCCN2C(=O)[C@H](Cc2ccccc2)NC(=O)[C@H](CC(C)C)NC(=O)[C@H](CCCN)NC(=O)[C@H](C(C)C)NC(=O)[C@@H]2CCCN2C(=O)[C@H](Cc2ccc(N)cc2)NC1=O (cyclo(FPV[Orn]L[Phe(4-NH2)]PV[Orn]L))
Staphylococcus aureus [1]
  MIC: 32 µg/mL (≈ 27.7 µM)
Staphylococcus aureus [2]
  MIC: 16 µg/mL (≈ 13.8 µM)
Enterococcus faecalis
  MIC: 64 µg/mL (≈ 55.3 µM)
Escherichia coli
  MIC: 64 µg/mL (≈ 55.3 µM)
Pseudomonas aeruginosa [3]
  MIC: > 64 µg/mL
Pseudomonas aeruginosa [4]
  MIC: > 64 µg/mL
Streptococcus mitis [5]
  MIC: 8 µg/mL (≈ 6.92 µM)
Streptococcus mitis [6]
  MIC: 32 µg/mL (≈ 27.7 µM)
[7]
  MIC: 16 µg/mL (≈ 13.8 µM)
[8]
  MIC: 32 µg/mL (≈ 27.7 µM)
[9]
  MIC: 16 µg/mL (≈ 13.8 µM)

## CC(C)C[C@@H]1NC(=O)[C@H](CCCN)NC(=O)[C@H](C(C)C)NC(=O)[C@@H]2CCCN2C(=O)[C@H](Cc2ccccc2)NC(=O)[C@H](CC(C)C)NC(=O)[C@H](CCCN)NC(=O)[C@H](C(C)C)NC(=O)[C@@H]2CCCN2C(=O)[C@H](Cc2ccc([N+](=O)[O-])cc2)NC1=O (cyclo(FPV[Orn]L[Phe(4-NO2)]PV[Orn]L))
Staphylococcus aureus [1]
  MIC: 16 µg/mL (≈ 13.5 µM)
Staphylococcus aureus [2]
  MIC: 16 µg/mL (≈ 13.5 µM)
Enterococcus faecalis
  MIC: 32 µg/mL (≈ 27 µM)
Escherichia coli
  MIC: 64 µg/mL (≈ 53.9 µM)
Pseudomonas aeruginosa [3]
  MIC: > 64 µg/mL
Pseudomonas aeruginosa [4]
  MIC: > 64 µg/mL
Streptococcus mitis [5]
  MIC: 32 µg/mL (≈ 27 µM)
Streptococcus mitis [6]
  MIC: 32 µg/mL (≈ 27 µM)
[7]
  MIC: 16 µg/mL (≈ 13.5 µM)
[8]
  MIC: 16 µg/mL (≈ 13.5 µM)
[9]
  MIC: 16 µg/mL (≈ 13.5 µM)
